Source: PubChem BioAssay
PAD4 inh: blocks human protein arginine deiminase 4; actives 0.41% (n = 330,000); Q9UM07; inhibition, % at 6.36 µM; AID 485272; recombinant PAD4, RCA probe fluorescence polarization;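 active = percent inhibition above a cutoff equal to the mean of all tested compounds plus 3 SD, cut at about 15% in these data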
Target sequence (Q9UM07 whole entry, looked up): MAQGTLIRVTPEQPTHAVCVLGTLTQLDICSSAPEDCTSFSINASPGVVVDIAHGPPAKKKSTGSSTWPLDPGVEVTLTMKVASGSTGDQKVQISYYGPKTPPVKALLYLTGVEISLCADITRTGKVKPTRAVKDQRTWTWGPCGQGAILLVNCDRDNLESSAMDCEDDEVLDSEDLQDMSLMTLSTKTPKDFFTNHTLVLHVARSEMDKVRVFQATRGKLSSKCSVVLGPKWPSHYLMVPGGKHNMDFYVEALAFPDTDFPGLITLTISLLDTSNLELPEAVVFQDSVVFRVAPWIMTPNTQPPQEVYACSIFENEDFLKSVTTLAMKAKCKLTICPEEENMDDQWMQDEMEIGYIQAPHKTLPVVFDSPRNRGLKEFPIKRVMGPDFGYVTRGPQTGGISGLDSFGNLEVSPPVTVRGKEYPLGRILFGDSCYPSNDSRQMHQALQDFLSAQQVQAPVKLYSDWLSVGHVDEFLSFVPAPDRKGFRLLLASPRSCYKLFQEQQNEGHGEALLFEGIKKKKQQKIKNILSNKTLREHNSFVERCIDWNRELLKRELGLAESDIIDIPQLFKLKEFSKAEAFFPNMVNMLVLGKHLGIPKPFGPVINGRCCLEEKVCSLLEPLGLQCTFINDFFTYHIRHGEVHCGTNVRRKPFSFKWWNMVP
TDP2 inh: TDP2 (human) inhibition, absorbance primary screen. O95551. recombinant TDP2, T5PNP hydrolysis, p-nitrophenol absorbance 415 nm. inhibition, % at 12.8 µM. actives 0.34% (n = 370,000). AID 720702;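 active = inhibition above the mean of all tested compounds plus 3 SD, set per campaign, cut at about 25% in these data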
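System: recombinant human TDP2 / Amount: 120 nM TDP2 per well / Also added: 5 mM T5PNP chromogenic substrate / Doses: 12.8 µM single point, 1% DMSO / Incubation: 2 h at 37 °C / Detection: p-Nitrophenol epi absorbance / Evaluation: % inhibition relative to enzyme-containing and enzyme-free wells / Repeats: singlicate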
PRMT1 FP inh: blocks human protein arginine methyltransferase 1. Q99873. recombinant PRMT1, activity-based probe fluorescence polarization. inhibition, % at 2.79 µM. actives 1.3% (n = 370,000);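 active = inhibition above about 21% made by adding two undisclosed values, limit read from the data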
GSTO1 counter: blocks human GSTO1 in RBBP9 counter-screen; P78417; recombinant GSTO1, activity-based probe fluorescence polarization; inhibition, % at 5.96 µM; actives 1.1% (n = 300,000); AID 1974;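 active = inhibition above the campaign mean inhibition plus 3 SD, cut at about 35% in these data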
Apaf-1 inh: blocks human Apaf-1 apoptosome activity; reconstituted apoptosome caspase-3 activity, DEVD-Rh110 fluorescence; inhibition, % at 20 µM; actives 0.71% (n = 330,000); AID 489030; active = inhibition of at least 40% at 20 µM
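Medium: Hepes buffer, pH 7.5 / System: biochemical Apaf-1 apoptosome reconstitution / Measured by: Rh110 fluorescence, excitation 480 nm, emission 540 nm / Times: compound with Apaf-1, dATP, procaspase-3 30 min, then 50 min reaction, room temperature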
PAD4 confirm: confirmation of human PAD4 inhibitors. shares compounds with PAD4 inh. recombinant PAD4, RCA probe fluorescence polarization. inhibition, % at 6.36 µM. actives 28% (n = 1,200);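 active = mean inhibition across replicates above the hit cutoff set by the earlier primary screen, cut at about 15% in these data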;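 also: inhibitors block active-site labeling by the probe so polarization falls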
Of the large screens only hits and unclear results are named; the others gave an inactive call (follow-up assays come after a bar, where shown). In the library only some 2.6% were active in any assay of this set; here they are far more common.

Cc1nnc(SC(=O)N2c3ccccc3Sc3ccccc32)s1	PAD4 inh 34 | PAD4 confirm inactive
Cc1cc2c(c(=O)o1)C(c1ccc([N+](=O)[O-])o1)C(C#N)=C(N)O2 (stereo unspecified)	PAD4 inh 27 | PAD4 confirm inactive
COc1ccc(S(=O)(=O)Nc2cccc3ccc(O)cc23)cc1	none
Cc1ccc(N=Cc2ccc(N(C)C)cc2)cc1	none
CCCC(=O)Nc1ccc(Br)c(Cl)c1	PAD4 inh 15 | PAD4 confirm inactive
CCCC(=O)C1=C(O)C(C(=O)OC)C(C)(C)CC1=Nc1ccc(N)cc1 (stereo unspecified)	none
Cc1ccc(S(=O)(=O)/N=C2\C=C(NS(=O)(=O)c3ccccc3)C(=O)c3ccccc32)cc1	none (no result: PAD4 inh, GSTO1 counter, Apaf-1 inh)
O=C(Nc1ccc2c(c1)OCCO2)C(c1ccccc1)n1c(=O)c(-c2ccco2)nc2ccccc21 (stereo unspecified)	none (no result: PAD4 inh, GSTO1 counter, Apaf-1 inh)
COc1ccccc1-n1cc([C@@H]2C[C@H]3CN(c4ccccc4)C(=O)[C@]34CCCN24)cn1	none
Cc1cc(C(=O)CSc2nc(N)cc(=O)[nH]2)c(C)n1CC1CCCO1 (stereo unspecified)	PAD4 inh 28 (no result: GSTO1 counter) | PAD4 confirm 15
CCOc1ccccc1C(=O)NCC(=O)NCCCc1ccccc1	PAD4 inh 62 | PAD4 confirm inactive
CC(C(=O)O)C(=O)O	PAD4 inh 39 | PAD4 confirm inactive
COC(=O)CCCC1=CC2=C(c3ccccc3)C(=O)C(C)(OC(=O)C3CCCC3)C(=O)C2=CN1C1CCCC1 (stereo unspecified)	none
C#CCC1c2ccccc2CCN1CC=C (stereo unspecified)	none (no result: PAD4 inh, GSTO1 counter, Apaf-1 inh)
Cc1ccc(-c2ccccc2NC(=O)CS(=O)CC(=O)Nc2ccc(C)c(Cl)c2)o1 (stereo unspecified)	PAD4 inh 113, PRMT1 FP inh 52 | PAD4 confirm inactive
Cc1sc2ccc3sccc3c2[n+]1C	PAD4 inh 17, PRMT1 FP inh 77 | PAD4 confirm inactive
COc1ccc(C(C)c2cc3c(cc2OCC(=O)O)OCO3)cc1 (stereo unspecified)	none (no result: PAD4 inh, GSTO1 counter, Apaf-1 inh)
O=C1c2ccc3c4c(ccc(c24)C(=O)N1c1cccc(O)c1)C(=O)N(c1cccc(O)c1)C3=O	PAD4 inh 18 | PAD4 confirm 38
Cc1ccc(C)c(-n2sc3ccc(F)cc3c2=O)c1	PAD4 inh 38, PRMT1 FP inh 91 (no result: GSTO1 counter) | PAD4 confirm 35
CCOC(=O)[C@]12CCC=C1N(Cc1ccc3c(c1)OCO3)C(=O)[C@H](CC(=O)NCC1CCCCC1)C2	none (no result: PAD4 inh, GSTO1 counter, Apaf-1 inh)
O=C1CCCC(O)=C1N=Nc1c(Cl)cc(Cl)cc1Cl	PAD4 inh 36 | PAD4 confirm inactive
Cc1cc(C)c(C)c(S(=O)(=O)N2CCC(C(=O)N3CCCC3)CC2)c1C	PAD4 inh 58 (no result: GSTO1 counter) | PAD4 confirm inactive
C[C@H]1[C@@H](NC(=O)c2ccc(C(F)(F)F)cc2)CC[C@@]23CCCN2C(=O)CCC[C@@H]13	none (no result: PAD4 inh, GSTO1 counter, Apaf-1 inh)
CCc1nc2c(OCCc3cccc(OC)c3)cccn2c1N(C=O)Cc1ccc(OC)cc1	none (no result: PAD4 inh, GSTO1 counter, Apaf-1 inh)
COc1ccc(OC)c(NC(=O)c2c(NC(=O)CCC(=O)O)sc3c2CCCCC3)c1	none
CN(C)c1ccc(N/C=C/C(=O)c2ccc(F)cc2)cc1	PAD4 inh 31, GSTO1 counter 45 (no result: TDP2 inh, PRMT1 FP inh) | PAD4 confirm inactive
O=C(N[C@@H](Cc1ccccc1)C(=O)NCP(=O)(O)OC(Cc1ccccc1)C(=O)O)OCc1ccccc1 (stereo partly specified)	none (no result: PAD4 inh, GSTO1 counter, Apaf-1 inh)
CCOc1ccc(NC(=O)C2C(c3ccccc3)C2(Cl)Cl)cc1 (stereo unspecified)	none
COC(=O)c1cc(-c2cccc(C(F)(F)F)c2)c(=O)n2c1CCC2	none (no result: PAD4 inh, GSTO1 counter, Apaf-1 inh)
CC(=O)NC1(C(F)(F)F)C(=O)Nc2c1c(=O)[nH]c(=O)n2CCc1ccccc1 (stereo unspecified)	none
CC[n+]1c(C)sc2cc(OC)ccc21	PAD4 inh 17, PRMT1 FP inh 54 | PAD4 confirm inactive
Cc1cccc(N2C(=O)c3cccc4c(N)ccc(c34)C2=O)c1	PAD4 inh 27, PRMT1 FP inh 162 | PAD4 confirm 22
O=C(NCc1cccnc1)c1cc(C2CCCN(S(=O)(=O)c3cccc4cccnc34)C2)on1 (stereo unspecified)	none (no result: PAD4 inh, GSTO1 counter, Apaf-1 inh)
O=C1C(=O)N(c2ccc(O)cc2)C(c2ccccc2[N+](=O)[O-])/C1=C(\O)c1ccccc1 (stereo unspecified)	PAD4 inh 24 | PAD4 confirm inactive
CN1[C@H](Cc2ccccc2)COc2cc(N3CCSCC3)ccc2S1(=O)=O	none (no result: PAD4 inh, GSTO1 counter, Apaf-1 inh)
O=C1CC(Sc2cccs2)C(=O)N1c1ccccc1 (stereo unspecified)	PAD4 inh 24, PRMT1 FP inh 49 | PAD4 confirm inactive
CC(=O)N1CCN(c2ccc(N)cc2)CC1	PAD4 inh 25 (no result: GSTO1 counter) | PAD4 confirm inactive
COc1ccc2c(Cl)c(C(=O)NN)sc2c1	none
Cc1cc(N2CCN(CC(C)(C)O)C[C@@H]2C)ccc1N1CCN(Cc2ccccc2)[C@H](C)C1	none (no result: PAD4 inh, GSTO1 counter, Apaf-1 inh)
CC(=O)N1CCN(c2ccc(NS(=O)(=O)c3ccc(C)cc3)cc2)CC1	PAD4 inh 24 | PAD4 confirm inactive
O=C(NCCCO)c1nnc(Cc2c(F)cccc2Cl)o1	PAD4 inh 50 | PAD4 confirm inactive
O=C(CN1CCCCC1)Nc1ccc(C(F)(F)F)cc1Cl	PAD4 inh 18 | PAD4 confirm inactive
COc1ccc(OC)c(S(=O)(=O)NC2CCCCNC2=O)c1 (stereo unspecified)	none
O=C(CSc1ccc([N+](=O)[O-])cc1)c1ccccc1	none (no result: PAD4 inh, GSTO1 counter, Apaf-1 inh)
COc1cccc(C2C(C(=O)Nc3ccccc3)=C(C)N=c3s/c(=C/c4ccc(OCC(=O)O)cc4)c(=O)n32)c1 (stereo unspecified)	PAD4 inh 19, PRMT1 FP inh 30 | PAD4 confirm inactive
CCCC(=O)N(c1ccc2oc(=O)sc2c1)S(=O)(=O)c1ccccc1	PAD4 inh 22, PRMT1 FP inh 50 | PAD4 confirm inactive
COc1ccc(S[C@]2(C(=O)N3CCN(c4ncccn4)CC3)CC(=O)N(C(=O)CCc3ccccc3)[C@@H]2c2ccc(OC)cc2)cc1	none (no result: PAD4 inh, GSTO1 counter, Apaf-1 inh)
COc1ccc(-n2sc3ccc(F)cc3c2=O)cc1	PAD4 inh 31, PRMT1 FP inh 87 (no result: GSTO1 counter) | PAD4 confirm 30
Cc1cc(C)c(C)c(S(=O)(=O)N2CCN(C(=O)C3CCC3)CC2)c1C	none
CCOC(=O)C1CCN(c2nc3ccccc3nc2C(C#N)C(=O)OC(C)C)CC1 (stereo unspecified)	PAD4 inh 17 | PAD4 confirm inactive
Cc1noc(C)c1CSc1ccc(Br)cc1	none
COc1cc(C=O)ccc1OCc1ccncc1	PAD4 inh 28 | PAD4 confirm inactive
O=c1c2cc(F)ccc2sn1-c1ccc(F)cc1	PAD4 inh 30 (no result: TDP2 inh, PRMT1 FP inh, GSTO1 counter) | PAD4 confirm 25
CCC(=O)Nc1ccc(C(=O)CN2C(=O)NC3(CCCCCC3)C2=O)cc1	PAD4 inh 30 (no result: GSTO1 counter) | PAD4 confirm inactive
c1ccc(Nc2ccccc2Nc2ccccn2)nc1	PAD4 inh 30 | PAD4 confirm inactive
C(=N\n1cnnc1)/c1ccc2c(c1)OCCO2	PAD4 inh 18 | PAD4 confirm inactive
CCn1c(CSc2nnc(-c3ccncc3)n2CCOC)nc2cc(C(=O)O)ccc21	PAD4 inh 48 | PAD4 confirm 58
Cc1cc2nc(-c3ccc(C#N)cc3)c(Cc3ccsc3)n2c(C)c1Br	none (no result: PAD4 inh, GSTO1 counter, Apaf-1 inh)
O=C(CSc1n[nH]c(-c2cccnc2)n1)Nc1cccc(Cl)c1	none
